Bioassay records deposited in PubChem by Johns Hopkins Ion Channel Center.
Compounds with a hit are over-represented: about 3.5% of the library has one in this group of screens.
RGS4 act – RGS4 potentiation or activation | AID 463111 | HEK293 M3R/inducible RGS4, carbachol calcium flux Fluo4; active compounds read low | 310,000 compounds, 0.92% hits | B-score at 10 µM;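 active = B-score of the integrated calcium signal more than 4 SD below the library mean, with starting fluorescence not abnormally high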;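 note: negative B-score means reduced calcium response which marks RGS4 activation or potentiation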
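Test system: HEK293 cells with stable M3R and inducible RGS4; also added: carbachol at ECmax as muscarinic agonist stimulus; schedule: dye loading 30 min 37 °C, buffer rest 30 min RT; technique: kinetic calcium fluorescence imaging with Fluo4-AM dye, 2 µM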
MrgX1 agonist – human MrgX1 receptor agonism, primary screen; Q96LB2; MrgX1-HEK293 cells, Fluo-4 calcium fluorescence, agonist mode; active compounds read high; B-score at 10 µM; 310,000 compounds, 0.44% hits; AID 588627;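 active = calcium response B-score plate-corrected fluorescence ratio at least 3 library SD, with starting fluorescence B-score inside 5 SD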
Target sequence (Q96LB2 whole entry, looked up): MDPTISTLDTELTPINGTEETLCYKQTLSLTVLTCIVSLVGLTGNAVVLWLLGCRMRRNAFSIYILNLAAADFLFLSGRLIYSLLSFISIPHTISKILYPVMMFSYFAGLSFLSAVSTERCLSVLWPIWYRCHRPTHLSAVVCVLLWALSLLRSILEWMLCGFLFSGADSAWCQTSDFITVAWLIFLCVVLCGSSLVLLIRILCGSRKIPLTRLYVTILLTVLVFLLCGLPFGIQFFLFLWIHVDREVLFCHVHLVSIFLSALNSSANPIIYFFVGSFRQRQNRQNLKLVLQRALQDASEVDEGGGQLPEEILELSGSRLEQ
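System – MrgX1-expressing HEK293 cells · Incubation – cells plated overnight, dye loaded 0.5 h 37 °C, 0.5 h room temperature · Technique – kinetic Fluo-4 NW fluorescence of intracellular calcium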
RGS4 block – human RGS4 inhibition; HEK293 M3R/RGS4 inducible, Fluo-4 calcium flux; active compounds read high; triggered by carbachol at its EC20; 310,000 compounds, 0.45% hits; B-score at 10 µM; P49798;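 active = B-score, a plate-corrected calcium signal, over three deviations above library mean, with baseline fluorescence within five deviations of library mean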;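 note: RGS4 expression induced by doxycycline in cells with stable M3 receptor; B-score is computed from the integrated fluorescence ratio over baseline after carbachol; higher B-score means a larger calcium signal and so more RGS4 inhibition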
Target sequence (P49798 whole entry, looked up): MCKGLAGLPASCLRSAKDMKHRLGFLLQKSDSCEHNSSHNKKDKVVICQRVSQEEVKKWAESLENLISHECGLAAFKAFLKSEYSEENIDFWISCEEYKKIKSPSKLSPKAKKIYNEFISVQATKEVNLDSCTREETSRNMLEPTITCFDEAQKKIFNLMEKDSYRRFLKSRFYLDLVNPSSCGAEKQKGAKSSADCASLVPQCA
MrgX1 antagonist – antagonists of human MrgX1 receptor | Q96LB2 | MRGX1-HEK293 calcium flux, Fluo-4, BAM8-22 antagonism; active compounds read low | B-score at 10 µM | 310,000 compounds, 1.3% hits | AID 588676;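 active = calcium-response B-score plate-corrected more than 3 library SD below zero, starting fluorescence within 5 deviations, no agonist response on first addition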;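 note: peak minus trough fluorescence over baseline after final BAM8-22 challenge near maximal dose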
MrgX1 PAM – human MrgX1 positive allosteric modulation, primary screen. Q96LB2. MrgX1-HEK293, Fluo-4 calcium flux, FDSS; active compounds read high. B-score at 10 µM. 310,000 compounds, 0.63% hits. AID 588675;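 active = plate-corrected calcium response at least 3 library SD above typical, normal starting fluorescence, not activating the receptor alone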;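 note: compound read alongside a low EC10 to EC30 dose of BAM8-22 agonist; peak minus trough fluorescence over baseline measured at the second addition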
MrgX1 allo conf – human MrgX1 positive allosteric modulation, re-confirmation; activation (ratio percentage), % at 10 µM; MrgX1-HEK293, Fluo-4 calcium fluorescence, FDSS; 1,200 compounds, 13% hits; shares compounds with MrgX1 PAM; AID 602413;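 active = ratio at least 3 SD above the weak peptide control, stable starting fluorescence, no direct agonism earlier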;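 note: compound followed by low BAM8-22 agonist challenge near EC20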
MrgX1 ant reconf – human MrgX1 receptor antagonism, re-confirmation screen; MrgX1-HEK293, BAM8-22 calcium flux, Fluo-4; active compounds read low; remaining BAM8-22 calcium response % of control (active compounds read low), % at 10 µM; shares compounds with MrgX1 antagonist; 2,300 compounds, 19% hits;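 active = remaining agonist calcium response no higher than 100% minus 3 SD of agonist-only control wells, with starting fluorescence near control levels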;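 note: agonist BAM8-22 given at a near maximal EC90 to ECmax level; peak minus minimum fluorescence divided by baseline after agonist addition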
HEK293 Ca flux – MrgX1 antagonist counter-screen hit in parental HEK293 cells; Fluo-4 calcium fluorescence, FDSS; fluorescence ratio F(max-min)/F0 at 10 µM; shares compounds with MrgX1 antagonist; AID 624111; 4,000 compounds, 2% hits;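 active = duplicate-averaged calcium fluorescence ratio at least three times the standard deviation of buffer wells, a nonspecific response in parental cells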
HEK293 Ca counter – counter-screen for MrgX1 allosteric activators: effect in parental HEK293 cells; shares compounds with MrgX1 antagonist; parental HEK293 calcium flux, Fluo-4 fluorescence ratio; active compounds read high; fluorescence ratio F(max-min)/F0 at 10 µM; 4,000 compounds, 0.4% hits;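 active = calcium fluorescence ratio, averaged over duplicates, at least 3 SD of the buffer-well ratio, meaning a nonspecific response in receptor-free cells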;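 note: untransfected parental HEK293 lacking MrgX1 used as counterscreen for MrgX1 allosteric activators; fluorescence change taken during the second addition on a kinetic imager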
HEK293 Ca cntr2 – activity in parental HEK293 cells lacking MrgX1 receptor; shares compounds with MrgX1 antagonist; Fluo-4 calcium fluorescence (FDSS); active compounds read high; fluorescence ratio F(max-min)/F0 at 10 µM; 4,000 compounds, 8.7% hits; AID 624115;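 active = calcium fluorescence ratio at least three times the spread of buffer wells, meaning a non-specific response in parental cells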
The depositor's hits bear a star; i = inactive; / = no result shown.

SMILES	RGS4 act	MrgX1 agonist	RGS4 block	MrgX1 antagonist	MrgX1 PAM	MrgX1 allo conf	HEK293 Ca flux	HEK293 Ca counter	HEK293 Ca cntr2	others
CC(C)c1ccc(-c2csc3ncnc(N4CCN(C)CC4)c23)cc1	i	i	i	i	7.3*	i	i	i	i
O=C(CSc1n[nH]c(-c2ccccn2)n1)Nc1cccc(Cl)c1	i	i	i	i	i	/	/	/	/
O=C1C(=O)N(CCN2CCOCC2)C(c2ccncc2)/C1=C(/O)c1ccc2c(c1)OCO2 (stereo unspecified)	i	i	i	i	7.7*	i	i	i	i
COc1ccc(-c2nnc(NC(=O)c3ccc(S(=O)(=O)N4COCC4(C)C)cc3)o2)cc1	i	i	i	i	7*	i	i	i	i
COc1ccc(C(=O)Nc2scc(-c3ccc(Cl)cc3Cl)c2C(N)=O)cc1	i	i	i	i	27*	20%*	i	i	i
COc1ccccc1NC(=O)C(Sc1ccccc1)c1ccccc1 (stereo unspecified)	i	i	i	i	i	/	/	/	/
Cc1ccc(Oc2ccc(Cl)cc2N)cc1	i	i	i	i	6.8*	i	i	i	i
O=C(CSc1nc2ccccc2c(=O)n1CC1CCCO1)NCC1CCCO1 (stereo unspecified)	i	i	i	i	8.2*	i	i	i	i
COc1nc(NC(=O)c2ccc(F)cc2)nc(OC)c1-c1ccccc1	i	i	i	i	8.2*	i	i	i	i
COc1ccc(CN(C)C(=O)c2oc3ccccc3c2CSC)cc1F	i	i	i	i	8*	i	i	i	i
CCCCN(C)CCC(=O)Nc1ccc2c(c1)CCC2	i	i	i	i	i	/	/	/	/
Cc1cc(C)c2oc(C(=O)N3CCN(C)CC3)cc(=O)c2c1	i	i	i	i	i	/	/	/	/
CN(C)CCCOc1ccc2c(c1)Sc1ccccc1CC2=O	i	i	i	i	8.5*	i	i	i	i
COc1ccc(NC(=O)c2cc(S(=O)(=O)N3CCOCC3)ccc2N2CCOCC2)cc1	i	i	i	i	i	/	/	/	/
COc1ccc(C2CC2/C(C)=N/OC(=O)C2CC2)cc1 (stereo unspecified)	i	i	i	i	i	/	/	/	/
Cc1nc(-c2ccc(NC(=O)C3CC3)cc2)cs1	i	i	i	i	i	/	/	/	/
COc1ccccc1C(=O)OCC(=O)Nc1ccc(OC(F)F)cc1	i	i	i	i	i	/	/	/	/
O=C(Nc1ccc(Br)c(C(F)(F)F)c1)c1ccccc1	i	i	i	i	i	/	/	/	/
O=C(Nc1cccc(S(=O)(=O)N2CCCCC2)c1)c1ccc(S(=O)(=O)C(F)F)cc1	i	i	i	i	i	/	/	/	/
O=C(Cc1ccc(Br)cc1)N(Cc1ccccc1)c1ccccn1	i	i	i	i	7.3*	i	i	i	i
O=C(CSc1nnc(CNC(=O)c2ccccc2F)o1)NC1CCCCC1	i	i	i	i	6.5*	i	i	i	i
COc1ccc(-c2cnnc(N/N=C/c3ccc(O)cc3)n2)cc1	i	i	i	i	i	/	/	/	/
COc1ccccc1CN1C(=O)c2ccccc2C1C(=O)NC1CCC(C)CC1 (stereo unspecified)	i	i	i	i	9.8*	i	i	i	i
CCCCc1cc(=O)oc2cc(OC(C)C(=O)NCc3ccccn3)c(Cl)cc12 (stereo unspecified)	i	i	i	i	13*	i	i	i	i
Cc1nn(-c2ccc(N3CCCCC3)nn2)c(C)c1CCC(=O)Nc1cc(F)ccc1F	i	i	i	i	7.8*	i	i	i	i
SMILES	RGS4 act	MrgX1 agonist	RGS4 block	MrgX1 antagonist	MrgX1 PAM	MrgX1 allo conf	HEK293 Ca flux	HEK293 Ca counter	HEK293 Ca cntr2	others
COc1ccc(C(C)C)cc1S(=O)(=O)N1CCN(c2ccccc2)CC1	i	i	i	i	15*	i	i	i	i
COc1cc(SC)ccc1C(=O)NCCCn1ccnc1	i	i	i	i	i	/	/	/	/
COc1ccccc1NC(=O)N1CCc2[nH]c3ccc(Cl)cc3c2C1	i	i	i	i	i	/	/	/	/
Cc1cc(C2=NNC(=NC3CC3)SC2)c(C)n1Cc1ccco1	/	i	/	i	i	/	/	/	/
CCCc1cc(C(N)=O)c(NC(=O)c2ccoc2C)s1	i	i	i	i	8.7*	i	i	i	i
Cc1ccc(C)c(S(=O)(=O)N2CCCC2CNC(=O)C(=O)NCCc2ccco2)c1 (stereo unspecified)	i	i	i	i	i	/	/	/	/
O=C(Nc1cccc(Cl)c1)c1ccc2ncsc2c1	i	i	i	i	7.7*	i	i	i	i
O=C(Nc1ccc(F)cc1)C(=O)C1C(=O)Nc2ccccc21 (stereo unspecified)	i	i	i	i	6.6*	i	i	i	i
COc1ccc(NC(=O)OCCN2CCN(Cc3ccccc3)CCC2=O)cc1	i	i	i	i	i	/	/	/	/
Cc1ccc(NC(=S)NCC(C)CSc2ccc(Cl)cc2)cc1 (stereo unspecified)	i	i	i	i	i	/	/	/	/
COc1ccccc1NC(=O)C(C)Nc1ccc(C)c(Cl)c1 (stereo unspecified)	i	i	i	i	6.9*	i	i	i	i
CS(=O)(=O)c1ccccc1-c1nnc(NC(=O)c2ccc(S(=O)(=O)N3CCCC3)cc2)o1	i	i	i	i	i	/	/	/	/
